# Results taken from ChEMBL document CHEMBL1144024, “Low molecular weight lignin suppresses activation of NF-kappaB and HIV-1 promoter” (Bioorg Med Chem, 2008).
# How the values were obtained:
# [1] = test system: Human immunodeficiency virus 1; assay: Inhibition of HIV1 5'-long terminal repeat promoter expression in human 293T cells by luciferase assay; assay type: functional; conditions: Human immunodeficiency virus 1, HEK-293T
# Summary of the method: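 293-T cells co-transfected in 10-cm dishes with 5 lg CD-12-luc LTR reporter plus 0.008 lg pCMV-β-galactosidase. Replated after 2 h and cultured 4 h, then exposed to test agent or vehicle for 20 h (lignins) or 21 h (model compounds). Luciferase chemiluminescence normalized to β-galactosidase. IC50 reported; lignin data are means of three independent experiments.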
# [2] = Inhibition of TNF-induced NF-kappaB activation in human […] cells by luciferase assay; assay type: cell-based
# Summary of the method: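 293-T cells co-transfected with 5 lg NF-κB luciferase reporter plus 0.008 lg pCMV-β-galactosidase, then replated after 2 h. Cultured 19 h (lignins) or 20 h (model compounds) before 1 h pretreatment with test agent. Stimulated with 3 ng/ml TNFα for 5 h. Luciferase chemiluminescence normalized to β-galactosidase activity; IC50 reported.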
Compound,IC50 [1],IC50 [2]
COc1cc([C@H]2Oc3c(OC)cc(/C=C/CO)cc3[C@@H]2CO)ccc1O,34 µg/mL,19 µg/mL
CCCc1cc(OC)c(O)c(-c2cc(CCC)cc(OC)c2O)c1,> 150 µg/mL,> 150 µg/mL
COc1cc([C@@H](O)[C@@H](CO)c2ccc(O)c(OC)c2)ccc1O,> 150 µg/mL,> 150 µg/mL
"COc1cc([C@@H]2OC[C@@H]3[C@H]2CO[C@H]3c2ccc(O)c(OC)c2)ccc1O (single isomer, unassigned) [(+)-PINORESINOL]",> 150 µg/mL,49 µg/mL

# Results, then the molecule that gave them:
IC50 [1],IC50 [2],Compound
> 150 µg/mL,126 µg/mL,COc1cc([C@@H](O)[C@@H](CO)Oc2ccccc2OC)ccc1O
107 µg/mL,43 µg/mL,COc1cc(C(=O)[C@@H](CO)Oc2ccccc2OC)ccc1O
